ChEMBL document CHEMBL2034828, “Synthesis of β(1,3) oligoglucans exhibiting a Dectin-1 binding affinity and their biological evaluation” (Bioorg Med Chem, 2012)
Calls of active or inactive are those of the source. The calls are words filed in the database; no cut-off is given here.

Legend:
[1] = target: T1, C-type lectin domain family 7 member A (Mus musculus) (UniProt Q6QLQ4); assay: Inhibition of mouse N-terminal hexahistidine-tagged C-type lectin domain of Dectin-1 expressed in Escherichia coli BL21 (DE3) binding to solid-supported schizophyllan pretreated for 30 mins prior SPG addition measured after 1 hr by competitive ELISA relative to SPG
T1 sequence (whole entry): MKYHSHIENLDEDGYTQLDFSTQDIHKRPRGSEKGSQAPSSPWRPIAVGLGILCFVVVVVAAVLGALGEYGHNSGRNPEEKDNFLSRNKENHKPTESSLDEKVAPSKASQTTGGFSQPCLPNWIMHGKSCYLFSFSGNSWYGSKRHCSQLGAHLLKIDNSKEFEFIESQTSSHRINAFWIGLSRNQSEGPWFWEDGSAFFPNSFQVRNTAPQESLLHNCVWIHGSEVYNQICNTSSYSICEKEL

[2] = target: T2, C-type lectin domain family 7 member A (Homo sapiens) (UniProt Q9BXN2); assay: Agonist activity at Dectin-1 expressed in human 293T cells assessed as LPS-mediated NF-kappaB activation after 6 hrs by dual luciferase reporter gene assay; format: functional, cell-based
T2 sequence (whole entry): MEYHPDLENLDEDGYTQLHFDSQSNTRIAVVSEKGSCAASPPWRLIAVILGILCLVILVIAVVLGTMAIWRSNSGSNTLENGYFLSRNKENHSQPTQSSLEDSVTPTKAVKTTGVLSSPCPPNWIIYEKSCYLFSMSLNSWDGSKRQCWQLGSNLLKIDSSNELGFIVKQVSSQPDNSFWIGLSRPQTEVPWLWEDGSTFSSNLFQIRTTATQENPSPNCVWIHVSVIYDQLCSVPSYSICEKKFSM
Summary of the method: (§1)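 293T cells were plated at 1 × 10⁴ cells/well in DMEM with 10% FBS for 20 h at 37 °C, 5% CO₂. They were then lipofected for 18 h. Dectin-1 wells received Dectin-1A, CARD9 and Bcl10 plasmids; TLR4 wells received TLR4 and MD-2 plasmids. Both received NF-κB-RE firefly and TK-Renilla reporters. Cells were stimulated 6 h with oligosaccharides, SPG, or oligosaccharides plus LPS. Read-out was the firefly/Renilla dual-luciferase ratio.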

[3] = target: Toll-like receptor 4 (Homo sapiens) (UniProt O00206); assay: Agonist activity at TLR4 expressed in human 293T cells assessed as LPS-mediated NF-kappaB activation after 6 hrs by dual luciferase reporter gene assay; format: functional, cell-based; summary of the method: as §1
Chain of Toll-like receptor 4 (Homo sapiens) (O00206 whole entry, the tested form may be a part): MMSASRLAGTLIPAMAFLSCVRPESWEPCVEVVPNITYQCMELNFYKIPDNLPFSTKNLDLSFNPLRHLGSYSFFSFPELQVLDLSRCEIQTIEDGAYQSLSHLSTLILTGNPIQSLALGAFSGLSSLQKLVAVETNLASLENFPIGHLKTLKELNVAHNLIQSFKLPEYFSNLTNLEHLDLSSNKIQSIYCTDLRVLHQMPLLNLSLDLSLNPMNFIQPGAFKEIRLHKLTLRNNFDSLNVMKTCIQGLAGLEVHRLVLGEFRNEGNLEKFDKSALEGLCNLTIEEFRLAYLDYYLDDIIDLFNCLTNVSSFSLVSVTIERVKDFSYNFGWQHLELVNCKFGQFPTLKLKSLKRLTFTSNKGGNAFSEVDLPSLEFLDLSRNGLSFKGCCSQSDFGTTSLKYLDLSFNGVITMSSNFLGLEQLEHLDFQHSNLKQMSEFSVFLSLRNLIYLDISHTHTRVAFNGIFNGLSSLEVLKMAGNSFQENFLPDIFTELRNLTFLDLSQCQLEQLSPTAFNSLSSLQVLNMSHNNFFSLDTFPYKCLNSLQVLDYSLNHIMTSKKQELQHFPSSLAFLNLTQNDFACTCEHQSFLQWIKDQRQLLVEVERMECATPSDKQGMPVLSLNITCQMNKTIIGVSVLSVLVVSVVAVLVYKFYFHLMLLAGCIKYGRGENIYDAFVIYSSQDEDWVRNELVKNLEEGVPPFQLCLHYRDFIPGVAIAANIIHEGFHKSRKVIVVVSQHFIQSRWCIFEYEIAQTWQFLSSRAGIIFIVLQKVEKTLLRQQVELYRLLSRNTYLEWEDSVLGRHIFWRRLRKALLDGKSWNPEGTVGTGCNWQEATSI

[4] = target: T1, C-type lectin domain family 7 member A (Mus musculus); assay: Binding affinity to mouse N-terminal hexahistidine-tagged C-type lectin domain of Dectin-1 expressed in Escherichia coli BL21 (DE3) by STD-NMR analysis
Summary of the method: (§2)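 Protein was mouse Dectin-1 CTLD (Gly113–Leu244) with an N-terminal His6 tag and thrombin site, expressed in E. coli BL21(DE3)codonplus in LB. Expression was induced 6 h at 37 °C. Inclusion bodies were solubilized in 8 M urea, 50 mM Tris-HCl pH 8.0, 50 mM NaCl. Protein was refolded 16 h at 4 °C by dilution into 200 mM Tris-HCl pH 8.0, 0.4 M L-arginine, 5.0 mM GSH, 0.5 mM GSSG, then purified. Ligand was titrated at 0–25 molar equivalents with ¹H NMR monitoring.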

[5] = target: T1, C-type lectin domain family 7 member A (Mus musculus); assay: Binding affinity to mouse N-terminal hexahistidine-tagged C-type lectin domain of Dectin-1 expressed in Escherichia coli BL21 (DE3) by measuring saturation transfer difference amplification factor; summary of the method: as §2

**Q.** With `NCCCCCCO[C@@H]1O[C@H](CO)[C@@H](O)[C@H](O[C@@H]2O[C@H](CO)[C@@H](O)[C@H](O[C@@H]3O[C@H](CO)[C@@H](O)[C@H](O[C@@H]4O[C@H](CO)[C@@H](O)[C@H](O[C@@H]5O[C@H](CO)[C@@H](O)[C@H](O[C@@H]6O[C@H](CO)[C@@H](O)[C@H](O[C@@H]7O[C@H](CO)[C@@H](O)[C@H](O[C@@H]8O[C@H](CO)[C@@H](O)[C@H](O)[C@H]8O)[C@H]7O)[C@H]6O)[C@H]5O)[C@H]4O)[C@H]3O)[C@H]2O)[C@H]1O` as the molecule, how does the Activity [1] read?
**A.** inactive

**Q.** What about the Activity [2] of the same molecule?
**A.** inactive

**Q.** What about the Activity [3] of the same molecule?
**A.** inactive

**Q.** `NCCCCCCO[C@@H]1O[C@H](CO)[C@@H](O)[C@H](O[C@@H]2O[C@H](CO)[C@@H](O)[C@H](O[C@@H]3O[C@H](CO)[C@@H](O)[C@H](O[C@@H]4O[C@H](CO)[C@@H](O)[C@H](O[C@@H]5O[C@H](CO)[C@@H](O)[C@H](O[C@@H]6O[C@H](CO)[C@@H](O)[C@H](O[C@@H]7O[C@H](CO)[C@@H](O)[C@H](O[C@@H]8O[C@H](CO)[C@@H](O)[C@H](O[C@@H]9O[C@H](CO)[C@@H](O)[C@H](O[C@@H]%10O[C@H](CO)[C@@H](O)[C@H](O[C@@H]%11O[C@H](CO)[C@@H](O)[C@H](O[C@@H]%12O[C@H](CO)[C@@H](O)[C@H](O)[C@H]%12O)[C@H]%11O)[C@H]%10O)[C@H]9O)[C@H]8O)[C@H]7O)[C@H]6O)[C@H]5O)[C@H]4O)[C@H]3O)[C@H]2O)[C@H]1O` was tested. Which Activity [1] did it give?
**A.** inactive

**Q.** And the Activity [2]?
**A.** inactive

**Q.** And the Activity [3]?
**A.** inactive

**Q.** Which fold change (FC) [1] does the source give for `NCCCCCCO[C@@H]1O[C@H](CO)[C@@H](O)[C@H](O[C@@H]2O[C@H](CO)[C@@H](O)[C@H](O[C@@H]3O[C@H](CO)[C@@H](O)[C@H](O[C@@H]4O[C@H](CO)[C@@H](O)[C@H](O[C@@H]5O[C@H](CO)[C@@H](O)[C@H](O[C@@H]6O[C@H](CO)[C@@H](O)[C@H](O[C@@H]7O[C@H](CO)[C@@H](O)[C@H](O[C@@H]8O[C@H](CO)[C@@H](O)[C@H](O[C@@H]9O[C@H](CO)[C@@H](O)[C@H](O[C@@H]%10O[C@H](CO)[C@@H](O)[C@H](O[C@@H]%11O[C@H](CO)[C@@H](O)[C@H](O[C@@H]%12O[C@H](CO)[C@@H](O)[C@H](O[C@@H]%13O[C@H](CO)[C@@H](O)[C@H](O[C@@H]%14O[C@H](CO[C@@H]%15O[C@H](CO)[C@@H](O)[C@H](O)[C@H]%15O)[C@@H](O)[C@H](O[C@@H]%15O[C@H](CO)[C@@H](O)[C@H](O[C@@H]%16O[C@H](CO)[C@@H](O)[C@H](O)[C@H]%16O)[C@H]%15O)[C@H]%14O)[C@H]%13O)[C@H]%12O)[C@H]%11O)[C@H]%10O)[C@H]9O)[C@H]8O)[C@H]7O)[C@H]6O)[C@H]5O)[C@H]4O)[C@H]3O)[C@H]2O)[C@H]1O` here?
**A.** 10

**Q.** What about the Activity [2] of the same molecule?
**A.** Active

**Q.** For `NCCCCCCO[C@@H]1O[C@H](CO)[C@@H](O)[C@H](O[C@@H]2O[C@H](CO)[C@@H](O)[C@H](O[C@@H]3O[C@H](CO)[C@@H](O)[C@H](O[C@@H]4O[C@H](CO)[C@@H](O)[C@H](O[C@@H]5O[C@H](CO)[C@@H](O)[C@H](O[C@@H]6O[C@H](CO)[C@@H](O)[C@H](O[C@@H]7O[C@H](CO)[C@@H](O)[C@H](O[C@@H]8O[C@H](CO)[C@@H](O)[C@H](O[C@@H]9O[C@H](CO)[C@@H](O)[C@H](O[C@@H]%10O[C@H](CO[C@@H]%11O[C@H](CO)[C@@H](O)[C@H](O)[C@H]%11O)[C@@H](O)[C@H](O[C@@H]%11O[C@H](CO)[C@@H](O)[C@H](O[C@@H]%12O[C@H](CO)[C@@H](O)[C@H](O)[C@H]%12O)[C@H]%11O)[C@H]%10O)[C@H]9O)[C@H]8O)[C@H]7O)[C@H]6O)[C@H]5O)[C@H]4O)[C@H]3O)[C@H]2O)[C@H]1O`, which Activity [1] is on record?
**A.** inactive

**Q.** And the Activity [2]?
**A.** inactive

**Q.** Which results are given for `NCCCCCCO[C@@H]1O[C@H](CO)[C@@H](O)[C@H](O[C@@H]2O[C@H](CO)[C@@H](O)[C@H](O[C@@H]3O[C@H](CO)[C@@H](O)[C@H](O[C@@H]4O[C@H](CO)[C@@H](O)[C@H](O[C@@H]5O[C@H](CO)[C@@H](O)[C@H](O[C@@H]6O[C@H](CO)[C@@H](O)[C@H](O[C@@H]7O[C@H](CO)[C@@H](O)[C@H](O[C@@H]8O[C@H](CO)[C@@H](O)[C@H](O[C@@H]9O[C@H](CO)[C@@H](O)[C@H](O[C@@H]%10O[C@H](CO)[C@@H](O)[C@H](O[C@@H]%11O[C@H](CO)[C@@H](O)[C@H](O[C@@H]%12O[C@H](CO)[C@@H](O)[C@H](O[C@@H]%13O[C@H](CO)[C@@H](O)[C@H](O[C@@H]%14O[C@H](CO)[C@@H](O)[C@H](O[C@@H]%15O[C@H](CO)[C@@H](O)[C@H](O[C@@H]%16O[C@H](CO)[C@@H](O)[C@H](O)[C@H]%16O)[C@H]%15O)[C@H]%14O)[C@H]%13O)[C@H]%12O)[C@H]%11O)[C@H]%10O)[C@H]9O)[C@H]8O)[C@H]7O)[C@H]6O)[C@H]5O)[C@H]4O)[C@H]3O)[C@H]2O)[C@H]1O`?
**A.** fold change (FC) [1]: 10; Activity [2]: Active; Activity [4]: Active; Activity [3]: inactive; Activity [5]: Active

**Q.** `NCCCCCCO[C@@H]1O[C@H](CO)[C@@H](O)[C@H](O[C@@H]2O[C@H](CO)[C@@H](O)[C@H](O[C@@H]3O[C@H](CO)[C@@H](O)[C@H](O[C@@H]4O[C@H](CO)[C@@H](O)[C@H](O[C@@H]5O[C@H](CO)[C@@H](O)[C@H](O[C@@H]6O[C@H](CO[C@@H]7O[C@H](CO)[C@@H](O)[C@H](O)[C@H]7O)[C@@H](O)[C@H](O[C@@H]7O[C@H](CO)[C@@H](O)[C@H](O[C@@H]8O[C@H](CO)[C@@H](O)[C@H](O)[C@H]8O)[C@H]7O)[C@H]6O)[C@H]5O)[C@H]4O)[C@H]3O)[C@H]2O)[C@H]1O` was tested. Which Activity [1] did it give?
**A.** inactive

**Q.** What about the Activity [2] of the same molecule?
**A.** inactive
